Source: ChEMBL document CHEMBL5108061, “Lectin-Targeted Prodrugs Activated by Pseudomonas aeruginosa for Self-Destructive Antibiotic Release” (J Med Chem, 2022)
In brackets after ≈: the same amount, converted by molar mass.

Assays:
Elastase [1] = molecular target: T1, Elastase (Pseudomonas aeruginosa (strain ATCC 15692 / PAO1 / 1C / PRS 101 / LMG12228), UniProt P14756); assay: Prodrug activation assessed as LasB- mediated drug release in Pseudomonas aeruginosa PA14 cell supernatant and measured after 24 hrs by HPLC-MS analysis
T1 sequence (P14756 whole entry): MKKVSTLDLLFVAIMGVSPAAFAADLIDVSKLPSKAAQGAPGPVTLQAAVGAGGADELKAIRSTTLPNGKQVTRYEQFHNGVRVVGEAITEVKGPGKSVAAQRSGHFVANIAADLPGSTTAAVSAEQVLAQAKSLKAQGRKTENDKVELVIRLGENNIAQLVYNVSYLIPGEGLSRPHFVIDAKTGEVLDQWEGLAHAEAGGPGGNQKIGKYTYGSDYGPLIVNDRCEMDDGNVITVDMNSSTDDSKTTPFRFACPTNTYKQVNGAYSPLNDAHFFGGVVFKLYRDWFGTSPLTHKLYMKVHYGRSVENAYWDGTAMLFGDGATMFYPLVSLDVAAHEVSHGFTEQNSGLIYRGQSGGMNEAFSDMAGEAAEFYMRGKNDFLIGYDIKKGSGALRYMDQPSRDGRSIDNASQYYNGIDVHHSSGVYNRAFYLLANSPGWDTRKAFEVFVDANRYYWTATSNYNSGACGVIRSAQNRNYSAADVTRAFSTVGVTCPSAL

Pseudomonas aeruginosa [2] = assay: Antibacterial activity against Pseudomonas aeruginosa PA14 assessed inhibition of bacterial growth incubated for 18 to 20 hrs by broth microdilution method; format: functional; settings: time 18-20 hrs
Summary of the method: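 Broth microdilution per EUCAST in Müller-Hinton broth II, no matrix preincubation. […] Inoculum from overnight LB-agar colonies adjusted to OD600 0.08–0.13, diluted 1:100, final 5 × 10^5 cfu/mL.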

[3] = molecular target: T2, PA-I galactophilic lectin (Pseudomonas aeruginosa (strain ATCC 15692 / PAO1 / 1C / PRS 101 / LMG12228), UniProt Q05097); assay: Competitive binding affinity to recombinant Pseudomonas aeruginosa LecA expressed in Escherichia coli BL21(DE3) incubated for 30 to 60 mins by fluorescent polarization assay
T2 sequence (Q05097 whole entry): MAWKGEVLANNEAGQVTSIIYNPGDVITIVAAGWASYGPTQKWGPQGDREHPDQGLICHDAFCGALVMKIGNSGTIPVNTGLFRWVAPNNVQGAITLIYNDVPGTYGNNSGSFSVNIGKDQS
Summary of the method: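 Recombinant LecA (E. coli BL21(DE3), galactosyl-sepharose purified) at 40 μM with 20 nM fluorescein-galactoside reporter in TBS/Ca pH 7.4; compounds serially diluted with 30% DMSO co-solvent, technical triplicates; 30–60 min at 22 °C; fluorescence polarization (ex 485/em 535); four-parameter fit with plateaus fixed by pNP-β-D-Gal control; ≥3 independent experiments.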

Elastase [4] = molecular target: T1, Elastase; assay: Prodrug activation assessed as LasB-mediated drug release in Pseudomonas aeruginosa PA14 cell supernatant in presence of human blood plasma and measured for 3 hrs by HPLC-MS analysis; format: cell-free
[5] = Stability of compound in human blood plasma spiked with Pseudomonas aeruginosa PA14 matrix assessed as hydrolysis of prodrug and measured upto 3 hrs by HPLC-MS/MS analysis; format: ADME, cell-free
Pseudomonas aeruginosa [6] = assay: (§1) Antibacterial activity against Pseudomonas aeruginosa PA14 assessed inhibition of bacterial growth preincubated for 10 mins in PBS buffer followed by overnight grown bacterial culture addition incubated for 18 to 20 hrs by broth microdilution method; format: functional
Summary of the method: (§2)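 Prodrug serial dilutions in PBS/20% DMSO (1 mM to 1.9 μM) were diluted about 1:20 into matrix. Matrices: plasma 5 mL + PA14 LB-culture sterile filtrate 1 mL + PBS 4 mL; filtrate 1 mL + PBS 9 mL; PBS alone; plasma 5 mL + LB 1 mL + PBS 4 mL. Preincubation was 3 h at 37 °C, or <10 min at room temperature.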

Pseudomonas aeruginosa [7] = assay: (§3) Antibacterial activity against Pseudomonas aeruginosa PA14 assessed inhibition of bacterial growth preincubated for 3 hrs in PBS buffer followed by overnight grown bacterial culture addition incubated for 18 to 20 hrs by broth microdilution method; format: functional; settings: time 21-23 hrs; summary of the method: as §2
Pseudomonas aeruginosa [8] = assay: as §1, with “mins in matrix containing human blood plasma spiked with Pseudomonas aeruginosa cell culture supernatant” for “mins”; format: functional; summary of the method: as §2
Pseudomonas aeruginosa [9] = assay: (§4) Antibacterial activity against Pseudomonas aeruginosa PA14 assessed inhibition of bacterial growth preincubated for 3 hrs in matrix containing 50% human blood plasma and 10% Pseudomonas aeruginosa cell culture supernatant in PBS followed by overnight grown bacterial culture addition incubated for 18 to 20 hrs by broth microdilution method; format: functional; settings: time 21-23 hrs; summary of the method: as §2
Pseudomonas aeruginosa [10] = assay: as §4, with “containing” for “containing 50%”, “spiked with” for “and 10%”, “PBS buffer” for “PBS”; format: functional; summary of the method: as §2
Pseudomonas aeruginosa [11] = assay: as §3, with “3 hrs in matrix containing Pseudomonas aeruginosa cell culture supernatant in PBS” for “3 hrs in PBS”; format: functional; settings: time 21-23 hrs; summary of the method: as §2
Pseudomonas aeruginosa [12] = assay: (§5) Antibacterial activity against Pseudomonas aeruginosa PA14 assessed inhibition of bacterial growth preincubated for 10 mins in matrix containing human blood plasma spiked with fresh LB medium in PBS followed by overnight grown bacterial culture addition incubated for 18 to 20 hrs by broth microdilution method; format: functional; summary of the method: as §2
Pseudomonas aeruginosa [13] = assay: as §5, with “3 hrs” for “10 mins”; format: functional; settings: time 21-23 hrs; summary of the method: as §2
[14] = molecular target: Fucose-binding lectin PA-IIL (Pseudomonas aeruginosa (strain ATCC 15692 / DSM 22644 / CIP 104116 / JCM14847 / LMG 12228 / 1C / PRS 101 / PAO1), UniProt Q9HYN5); assay: Competitive binding affinity to recombinant Pseudomonas aeruginosa PAO1 LecB expressed in Escherichia coli BL21(DE3) incubated for 4 to 8 hrs by fluorescent polarization assay
Sequence of Fucose-binding lectin PA-IIL (Q9HYN5 whole entry): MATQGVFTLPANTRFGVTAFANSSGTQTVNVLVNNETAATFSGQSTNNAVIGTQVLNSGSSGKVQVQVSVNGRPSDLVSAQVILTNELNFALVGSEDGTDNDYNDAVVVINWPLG

| MIC (Pseudomonas aeruginosa [2]) | Compound | IC50 [3] | Drug metabolism (Elastase [4]) | Stability [5] | MIC (Pseudomonas aeruginosa [6]) | MIC (Pseudomonas aeruginosa [7]) | MIC (Pseudomonas aeruginosa [8]) | MIC (Pseudomonas aeruginosa [9]) | MIC (Pseudomonas aeruginosa [10]) | MIC (Pseudomonas aeruginosa [11]) | MIC (Pseudomonas aeruginosa [12]) | MIC (Pseudomonas aeruginosa [13]) | other results |
| --- | --- | --- | --- | --- | --- | --- | --- | --- | --- | --- | --- | --- | --- |
| 58 µM (≈ 29.9 µg/mL) | CC(C)C[C@H](N)C(=O)N[C@@H](C)C(=O)N[C@H]1CCN(c2cc3c(cc2F)c(=O)c(C(=O)O)cn3C2CC2)C1 | – | – | – | – | – | – | – | – | – | – | – | Drug metabolism (Elastase [1]): Metabolite_Notdetected |
| 28 µM (≈ 14.8 µg/mL) | CC(C)C[C@H](N)C(=O)N[C@@H](C)C(=O)NC[C@H]1CCN(c2cc3c(cc2F)c(=O)c(C(=O)O)cn3C2CC2)C1 | – | – | – | – | – | – | – | – | – | – | – | – |
| – | CC(C)C[C@H](NC(=O)CNC(=O)[C@H](C)NC(=O)c1ccc(S[C@@H]2O[C@H](CO)[C@H](O)[C@H](O)[C@H]2O)cc1)C(=O)N[C@@H](C)C(=O)NC[C@@H]1CCN(c2cc3c(cc2F)c(=O)c(C(=O)O)cn3C2CC2)C1 | 28 µM | Metabolite_Detected | Stable | > 25 µM | > 25 µM | 3.13 µM (≈ 2.99 µg/mL) | 1.56 µM (≈ 1.49 µg/mL) | 1.56 µM (≈ 1.49 µg/mL) | 1.56 µM (≈ 1.49 µg/mL) | > 25 µM | 12.5 µM (≈ 12 µg/mL) | – |
| 0.29 µM (≈ 0.1 µg/mL) | NC[C@@H]1CCN(c2cc3c(cc2F)c(=O)c(C(=O)O)cn3C2CC2)C1 | – | – | – | – | – | – | – | – | – | – | – | – |
| – | CC(C)C[C@H](NC(=O)CNC(=O)[C@H](C)NC(=O)c1ccc(S(=O)(=O)NC[C@H]2O[C@@H](C)[C@@H](O)[C@@H](O)[C@@H]2O)cc1)C(=O)N[C@@H](C)C(=O)N1CCN(c2cc3c(cc2F)c(=O)c(C(=O)O)cn3C2CC2)CC1 | – | Metabolite_Notdetected | Stable | > 25 µM | > 25 µM | ≥ 25 µM | ≥ 25 µM | ≥ 25 µM | ≥ 25 µM | ≥ 25 µM | ≥ 25 µM | IC50 [14]: 4.63 µM |
| – | O=[N+]([O-])c1ccc(O[C@@H]2O[C@H](CO)[C@H](O)[C@H](O)[C@H]2O)cc1 | 61.9 µM | – | – | – | – | – | – | – | – | – | – | – |
